From ChEMBL document CHEMBL1142176, “Antileishmanial effect of 3-aminooxy-1-aminopropane is due to polyamine depletion” (Antimicrob Agents Chemother, 2007)
Active and inactive are the calls of the source. No cut-off for these calls is given here.

Key:
[1] = system: Leishmania donovani; assay: Growth inhibition of wild type Leishmania donovani AG83 promastigotes after 72 hrs by MTT method; settings: AG83, 72 h
[2] = system: Leishmania donovani; assay: Growth inhibition of wild type Leishmania donovani AG83 amastigotes in J774A.1 after 5 days by luciferase reporter assay; settings: AG83, J774.A1, 120 h
[3] = system: Leishmania donovani; assay: Growth inhibition of Leishmania donovani SAG-resistant GE1 LV patient isolate amastigotes in J774A.1 cells after 5 days; assay type: functional, organism-based; settings: J774.A1, 120 h
In short: (§1)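 J774A.1 murine macrophages kept at 37°C in RPMI 1640 with 10% FBS. 1 x 10^5 cells per well were infected with 1 x 10^6 stationary-phase luciferase-expressing (pGL-NEO LUC) promastigotes in M-199 with 10% FBS. Free parasites were washed off after 3 h, then drug was added at a range of concentrations for 5 days. Luciferase was read from washed adherent macrophages, and IC50 was taken from a concentration vs RLU plot.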

[4] = system: Leishmania donovani; assay: Growth inhibition of Leishmania donovani SAG-resistant R2 LV patient isolate amastigotes in J774A.1 cells after 5 days; assay type: functional, organism-based; settings: J774.A1, 120 h
In short: as §1

[5] = target: T1, Ornithine decarboxylase (Leishmania donovani) (UniProt P27116); assay: Inhibition of ODC in Leishmania donovani promastigotes at 50 uM after 48 hrs
T1 sequence (whole entry): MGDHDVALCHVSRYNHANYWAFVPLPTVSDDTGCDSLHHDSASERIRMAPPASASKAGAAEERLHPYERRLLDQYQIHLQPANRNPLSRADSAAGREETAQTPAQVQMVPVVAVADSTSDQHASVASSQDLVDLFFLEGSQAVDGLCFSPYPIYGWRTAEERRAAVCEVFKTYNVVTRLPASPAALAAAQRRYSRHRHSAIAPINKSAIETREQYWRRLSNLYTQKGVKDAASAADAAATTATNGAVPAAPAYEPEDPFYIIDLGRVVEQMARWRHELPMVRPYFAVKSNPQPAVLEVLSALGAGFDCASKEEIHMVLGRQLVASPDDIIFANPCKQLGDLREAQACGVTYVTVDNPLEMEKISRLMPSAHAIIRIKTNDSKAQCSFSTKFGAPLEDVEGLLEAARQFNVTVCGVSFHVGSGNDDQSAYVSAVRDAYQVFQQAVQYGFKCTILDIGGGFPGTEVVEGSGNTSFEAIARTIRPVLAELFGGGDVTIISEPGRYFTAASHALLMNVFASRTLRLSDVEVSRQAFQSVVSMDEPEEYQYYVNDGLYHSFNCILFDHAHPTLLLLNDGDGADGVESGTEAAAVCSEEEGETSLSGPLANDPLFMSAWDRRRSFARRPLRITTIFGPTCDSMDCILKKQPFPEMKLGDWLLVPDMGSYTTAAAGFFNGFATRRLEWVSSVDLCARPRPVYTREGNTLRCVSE
In short: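 Late-log promastigotes (1 x 10^7) were treated 48 h, then washed in PBS and freeze-thaw lysed in 50 mM Tris-HCl pH 7.5, 10 µM EDTA, 2.5 mM DTT. Released 14CO2 is expressed as nmol CO2/mg protein/h (Bradford). Mean ± SD, n = 3.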

[6] = system: Leishmania donovani; assay: Reduction of spermidine level in Leishmania donovani promastigotes at 50 uM after 48 hrs relative to control; assay type: functional; parameters: scale not given: the % may be the effect or the level left
In short: (§2)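 Log-phase promastigotes (1 x 10^7) were exposed 48 h and pelleted at 2,000 x g, 4°C. Acid extracts were dansyl-chloride derivatized before column and analysed by C18 reversed-phase HPLC. Values are vs untreated controls, mean ± SD (n = 3), Student's t test, P < 0.05.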

[7] = system: Leishmania donovani; assay: Growth inhibition of Leishmania donovani amastigotes S1 LV patient isolate in J774A.1 cells after 5 days; assay type: functional, organism-based; settings: J774.A1, 120 h
In short: as §1

[8] = system: Leishmania donovani; assay: Growth inhibition of Leishmania donovani AG83 amastigotes transfected with episomal ODC gene construct overproducing ODC; assay type: functional, organism-based
[9] = system: Leishmania donovani; assay: Growth inhibition of Leishmania donovani promastigotes S1 LV patient isolate in J774A.1 cells after 5 days; assay type: functional, organism-based
[10] = system: Leishmania donovani; assay: Growth inhibition of Leishmania donovani AG83 promastigotes transfected with episomal ODC gene construct overproducing ODC; assay type: functional, organism-based
In short: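 Late-log-phase promastigotes, cultured at 22°C in M-199 (Hanks' salts, 25 mM HEPES, 10% FBS, gentamicin), were exposed to drug for 72 h. MTT was then added for 4 h, the reaction was stopped with acidic isopropanol, and absorbance was read at 570 nm to give IC50. Two or more independent experiments were run in triplicate.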

[11] = system: Leishmania donovani; assay: Growth inhibition of Leishmania donovani SAG-resistant R2 LV patient isolate promastigotes in J774A.1 cells after 5 days; assay type: functional, organism-based
[12] = system: Leishmania donovani; assay: Reversal of growth inhibition of Leishmania donovani promastigotes at 50uM after 48 hrs of 1 mM putrescine treatment; assay type: functional, organism-based
In short: (§3)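 Promastigotes grown at 22°C in M-199 (Hanks' salts, 25 mM HEPES, 10% FBS, 100 µg/ml gentamicin) with 50 µM drug. 1 mM putrescine or spermidine was added after 24 h or 48 h of treatment. Growth was followed over 120 h by hemocytometer counts every 24 h. Mean ± SD of three determinations.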

[13] = system: Leishmania donovani; assay: Reversal of growth inhibition of Leishmania donovani promastigotes at 50uM after 24 hrs of 1 mM putrescine treatment; assay type: functional, organism-based
In short: as §3

[14] = system: J774.A1; assay: Growth inhibition of J774A.1 macrophage cells after 24 hrs by MTT method; assay type: functional, cell-based; settings: Mus musculus, J774.A1, 24 h
In short: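 J774A.1 murine macrophages kept at 37°C in RPMI 1640 with 10% FBS. Viability was read 24 h after drug addition.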

[15] = system: Leishmania donovani; assay: Growth inhibition of Leishmania donovani SAG-resistant GE1 LV patient isolate promastigotes in J774A.1 cells after 5 days; assay type: functional, organism-based
[16] = system: Leishmania donovani; assay: Reduction of trypanothione level in Leishmania donovani promastigotes at 50 uM after 48 hrs relative to control; assay type: functional; parameters: scale not given: the % may be the effect or the level left
In short: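 Log-phase promastigotes were treated 48 h before harvest, compared with untreated controls. Mean ± SD, n = 3, Student's t test.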

[17] = system: Leishmania donovani; assay: Growth inhibition of Leishmania donovani SAG-resistant R1 LV patient isolate promastigotes in J774A.1 cells after 5 days; assay type: functional, organism-based
[18] = system: Leishmania donovani; assay: Reversal of growth inhibition of Leishmania donovani promastigotes at 50 uM after 24 hrs of 1 mM spermidine treatment; assay type: functional, organism-based
In short: as §3

[19] = system: Leishmania donovani; assay: Reversal of growth inhibition of Leishmania donovani promastigotes at 50 uM after 48 hrs of 1 mM spermidine treatment; assay type: functional, organism-based
In short: as §3

[20] = system: Leishmania donovani; assay: Growth inhibition of Leishmania donovani SAG-resistant R1 LV patient isolate amastigotes in J774A.1 cells after 5 days; assay type: functional, organism-based; settings: J774.A1, 120 h
In short: as §1

[21] = system: Leishmania donovani; assay: Reduction of putrescine level in Leishmania donovani promastigotes at 50 uM for after 48 hrs relative to control; assay type: functional; parameters: scale not given: the % may be the effect or the level left
In short: as §2

SMILES: NCCCC(N)(C(=O)O)C(F)F (stereo not drawn) [EFLORNITHINE]
- IC50 [1]: > 10000 µM
- IC50 [2]: 50 µM

SMILES: NCCCON
- IC50 [1]: 42 µM
- IC50 [3]: > 200 µM
- IC50 [4]: > 200 µM
- inhibition [5]: 76%
- Activity [6]: 44%
- IC50 [7]: 10 µM
- IC50 [8]: > 100 µM
- IC50 [9]: 19 µM
- IC50 [10]: 155 µM
- IC50 [11]: 46 µM
- Activity [12]: Active
- Activity [13]: Active
- IC50 [14]: > 200 µM
- IC50 [2]: 5 µM
- IC50 [15]: > 400 µM
- Activity [16]: 79%
- IC50 [17]: > 400 µM
- Activity [18]: Active
- Activity [19]: Active
- IC50 [20]: > 200 µM
- Activity [21]: 70%
